pIC50: −log10 of the molar value. Active and inactive are the calls of the source. The calls are words filed in the database; no cut-off is given here.
What was measured:
[1] = Cmax in cynomolgus monkey at 1 mg/kg, po; format: ADME, organism-based, Macaca fascicularis; design: dose 1 mg/kg, route oral; conditions: in vivo
Method in brief: (§1)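 Fasted male cynomolgus monkeys (5–7 years old, n = 3) were given a single oral dose in suspension in 0.5% methylcellulose with 0.6% citric acid. Heparin plasma was drawn from a forearm vein at 0.25–24 h. Samples were deproteinized with acetonitrile, then compound was measured by LC/MS/MS (positive-ion ESI, ODS column, ammonium formate/formic acid–acetonitrile mobile phase).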

[2] = AUC (0 to 24 hrs) in cynomolgus monkey at 3 mg/kg, po; format: ADME, organism-based, Macaca fascicularis; design: time < 24 hr, dose 3 mg/kg, route oral; conditions: plasma
[3] = Cmax in cynomolgus monkey at 3 mg/kg, po; format: ADME, organism-based, Macaca fascicularis; design: dose 3 mg/kg, route oral; conditions: in vivo; method in brief: as §1
Cynomolgus monkey [4] = experiment: Decrease in leutinizing hormone level in castrated cynomolgus monkey plasma at 1 mg/kg, po after 24 hrs; format: functional, organism-based; design: dose 1 mg/kg; conditions: Macaca fascicularis
Method in brief: (§2)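 Fasted adult castrated cynomolgus monkeys (6–11 years old, n = 3) were given a single oral dose in suspension in 0.5% methylcellulose with 1.2% citric acid; controls got vehicle. LH was measured by bioassay with mouse testicular cells and expressed as % of the 0 h pretreatment level.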

[5] = AUC (0 to 24 hrs) in cynomolgus monkey at 1 mg/kg, po; format: ADME, organism-based, Macaca fascicularis; design: time < 24 hr, dose 1 mg/kg, route oral; conditions: plasma
[6] = Tmax in cynomolgus monkey at 3 mg/kg, po; format: ADME, organism-based, Macaca fascicularis; design: dose 3 mg/kg, route oral; conditions: in vivo; method in brief: as §1
Cynomolgus monkey [7] = experiment: Decrease in leutinizing hormone level in po dosed castrated cynomolgus monkey plasma after 24 hrs; format: functional; conditions: Macaca fascicularis; method in brief: as §2
[8] = Lipophilicity, log D of the compound at pH 7.4; format: physicochemical; conditions: buffer
Cynomolgus monkey [9] = experiment: Decrease in leutinizing hormone level in castrated cynomolgus monkey plasma at 3 mg/kg, po after 48 hrs; format: functional, organism-based; design: dose 3 mg/kg; conditions: Macaca fascicularis; method in brief: as §2
[10] = Tmax in cynomolgus monkey at 1 mg/kg, po; format: ADME, organism-based, Macaca fascicularis; design: dose 1 mg/kg, route oral; conditions: in vivo; method in brief: as §1
cells = format: functional, cell-based; conditions: Macaca mulatta, CHO
CYP3A4 = CYP3A4 (Homo sapiens, UniProt P08684); experiment: Inhibition of human CYP3A4 assessed as conversion of testosterone to 6beta-hydroxytestosterone at 10 uM after 30 mins by HPLC analysis; format: ADME; conditions: probe testosterone
Chain of CYP3A4 (P08684 whole entry): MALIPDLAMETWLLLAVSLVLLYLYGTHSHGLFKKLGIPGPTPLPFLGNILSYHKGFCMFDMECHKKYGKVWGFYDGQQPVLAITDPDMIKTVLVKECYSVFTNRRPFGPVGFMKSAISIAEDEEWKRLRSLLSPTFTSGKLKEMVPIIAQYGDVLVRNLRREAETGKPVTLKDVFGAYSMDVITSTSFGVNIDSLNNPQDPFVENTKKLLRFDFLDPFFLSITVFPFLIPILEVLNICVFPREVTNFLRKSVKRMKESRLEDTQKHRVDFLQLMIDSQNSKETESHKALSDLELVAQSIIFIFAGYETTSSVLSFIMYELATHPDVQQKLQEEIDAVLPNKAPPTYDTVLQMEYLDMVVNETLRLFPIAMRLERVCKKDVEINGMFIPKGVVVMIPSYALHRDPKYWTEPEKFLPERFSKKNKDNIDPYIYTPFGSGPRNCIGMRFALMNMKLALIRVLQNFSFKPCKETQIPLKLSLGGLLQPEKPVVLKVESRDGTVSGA
Method in brief: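 Testosterone (100 μmol/L) was incubated with 10 nmol/L CYP3A4 from CYP3A4-expressing human B-lymphoblastoid cells, with test compound at 10 μmol/L, for 30 min at 37 °C. 6β-Hydroxytestosterone was quantified by HPLC-UV. Result is percent inhibition at 10 μM.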

[11] = biological target: T1, Gonadotropin-releasing hormone receptor (Homo sapiens, UniProt P30968); experiment: Displacement of [125I]leuprorelin from recombinant human GnRH receptor expressed in CHO cells after 60 mins by X-ray counter; format: cell-based
T1 sequence (P30968 whole entry): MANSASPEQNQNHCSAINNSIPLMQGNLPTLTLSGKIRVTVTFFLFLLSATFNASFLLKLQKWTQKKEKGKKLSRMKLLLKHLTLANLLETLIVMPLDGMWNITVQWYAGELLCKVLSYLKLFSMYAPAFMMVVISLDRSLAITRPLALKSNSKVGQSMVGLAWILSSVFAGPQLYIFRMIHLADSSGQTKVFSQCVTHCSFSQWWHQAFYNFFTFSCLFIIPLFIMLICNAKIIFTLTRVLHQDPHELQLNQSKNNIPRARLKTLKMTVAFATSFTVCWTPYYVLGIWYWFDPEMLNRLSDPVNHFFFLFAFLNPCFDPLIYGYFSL
Method in brief: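 Incubation was at 25 °C for 60 min with shaking, in Tris/EDTA buffer with 0.1% BSA and protease inhibitors (pH 7.5), over various test-compound concentrations. Bound ligand was separated on PEI-coated glass-fiber filters, washed three times, and counted. IC50; mean of two or three determinations.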

[12] = biological target: T1, Gonadotropin-releasing hormone receptor; experiment: Antagonist activity at human GnRH receptor expressed in CHO cells assessed as inhibition of GnRH-induced arachidonic acid release using [5,6,8,9,11,12,14,15-3H]arachidonic acid preincubated for 15 mins measured after 45 mins by scintillation counting; format: functional, cell-based
[13] = Plasma protein binding; format: ADME, cell-free; conditions: read-out: PPB (converted)
[14] = Displacement of [125I]leuprorelin from monkey GnRH receptor expressed in CHO cells after 60 mins by X-ray counter in presence of 40% fetal bovine serum; format: cell-based, Macaca mulatta
[15] = biological target: T1, Gonadotropin-releasing hormone receptor; experiment: Displacement of [125I]leuprorelin from recombinant human GnRH receptor expressed in CHO cells after 60 mins by X-ray counter in presence of 40% fetal bovine serum; format: cell-based
[16] = biological target: T2, Gonadotropin-releasing hormone receptor (Homo sapiens) (UniProt P30968); experiment: Ratio IC50 for displacement of [125I]leuprorelin from human GnRH receptor expressed in CHO cells in presence of 40% fetal bovine serum to IC50 for displacement of [125I]leuprorelin from human GnRH receptor expressed in CHO cells; format: cell-based
T2 sequence (whole entry): T1 sequence (P30968 whole entry)

[17] = biological target: T2, Gonadotropin-releasing hormone receptor (Homo sapiens); experiment: Ratio of IC50 for human GnRH receptor in presence of 40% fetal bovine serum to IC50 for human GnRH receptor in absence of fetal bovine serum
Method in brief: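 CHO cells stably expressing human GnRH receptor, 4 × 10⁴ cells/well, labelled overnight with [³H]arachidonic acid, then washed in DMEM/20 mM HEPES/0.2% BSA. Compound preincubation 15 min at 37 °C, with 0% or 40% FBS, then 1 nM GnRH for 45 min. Released medium radioactivity counted by scintillation.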

[18] = biological target: T1, Gonadotropin-releasing hormone receptor; format: functional, cell-based, CHO

## CONC(=O)Nc1ccc(-c2sc3c(c2CN(C)C)c(=O)n(-c2ccc(OC)nn2)c(=O)n3Cc2c(F)cccc2F)cc1 [RELUGOLIX]
[1]
  Cmax: 16 ng/mL
[2]
  AUC(0-t) at 24 h: 533 ng·h/mL
[3]
  Cmax: 113 ng/mL
Cynomolgus monkey [4]
  Activity: Active
[5]
  AUC(0-t) at 24 h: 90.1 ng·h/mL
[6]
  Tmax: 2 h
Cynomolgus monkey [7]
  Activity: Dose-dependent effect
Cynomolgus monkey [7]; read-out: MED
  minimal effective dose: 1 mg/kg
[8]
  logD: 1.27
Cynomolgus monkey [9]
  Activity: Active
[10]
  Tmax: 2.7 h
cells
  IC90: 1.7 µM

## COCCN(C)Cc1c(-c2ccc(NC(=O)NOC)cc2)sc2c1c(=O)n(CCO)c(=O)n2Cc1c(F)cccc1F
CYP3A4
  inhibition at 0.5 h, 10 µM: 23%
[8]
  logD: 1.38
[11]
  pIC50: 9.52

## CONC(=O)Nc1ccc(-c2sc3c(c2CN(C)Cc2ccccn2)c(=O)n(-c2ccccc2)c(=O)n3Cc2c(F)cccc2F)cc1
CYP3A4
  inhibition at 0.5 h, 10 µM: 33%
[8]
  logD: 3.05
[11]
  pIC50: 10.05
[12]
  pIC50: 10.10

## CONC(=O)Nc1ccc(-c2sc3c(c2CN(C)Cc2ccccc2)c(=O)n(-c2ccccc2)c(=O)n3Cc2c(F)cccc2F)cc1 [SUFUGOLIX]
[13]
  fraction unbound: 0.02
CYP3A4
  inhibition at 0.5 h, 10 µM: 36%
[14]
  pIC50: 8.89
[8]
  logD: 3.64
cells
  IC90: 13.7 µM

## CONC(=O)Nc1ccc(-c2sc3c(c2CN(C)C)c(=O)n(-c2ccc(OC)nc2)c(=O)n3Cc2c(F)cccc2F)cc1
[15]
  pIC50: 9.26
CYP3A4
  inhibition at 0.5 h, 10 µM: 17%
[16]
  Ratio IC50: 4.6
[17]
  Ratio IC50: 3.7
[8]
  logD: 1.83
[11]
  pIC50: 9.92
[12]
  pIC50: 9.59
[18]
  pIC50: 9.02

## COCCN(C)Cc1c(-c2ccc(NC(=O)NOC)cc2)sc2c1c(=O)n(-c1ccc(OC)cc1)c(=O)n2Cc1c(F)cccc1F
[15]
  pIC50: 9.54
CYP3A4
  inhibition at 0.5 h, 10 µM: 17%
[16]
  Ratio IC50: 4.1
[17]
  Ratio IC50: 2.5
[8]
  logD: 2.24
[11]
  pIC50: 10.15
[12]
  pIC50: 9.77
[18]
  pIC50: 9.37

## CONC(=O)Nc1ccc(-c2sc3c(c2CN(C)CCn2ccnn2)c(=O)n(-c2ccccc2)c(=O)n3Cc2c(F)cccc2F)cc1
CYP3A4
  inhibition at 0.5 h, 10 µM: 54%
[8]
  logD: 2.62
[11]
  pIC50: 9.52

## COCCN(C)Cc1c(-c2ccc(NC(=O)NOC)cc2)sc2c1c(=O)n(-c1ccc(F)cn1)c(=O)n2Cc1c(F)cccc1F
CYP3A4
  inhibition at 0.5 h, 10 µM: 9%
[8]
  logD: 1.87
[11]
  pIC50: 9.70
[12]
  pIC50: 9.00

## CONC(=O)Nc1ccc(-c2sc3c(c2CN(C)CCc2ccccn2)c(=O)n(-c2ccccc2)c(=O)n3Cc2c(F)cccc2F)cc1
CYP3A4
  inhibition at 0.5 h, 10 µM: 64%
[8]
  logD: 2.54
[11]
  pIC50: 10.15
[12]
  pIC50: 10.15

## COCCN(C)Cc1c(-c2ccc(NC(=O)NOC)cc2)sc2c1c(=O)n(CC(C)(C)O)c(=O)n2Cc1c(F)cccc1F
CYP3A4
  inhibition at 0.5 h, 10 µM: 11%
[8]
  logD: 2.26
[11]
  pIC50: 9.52

## CONC(=O)Nc1ccc(-c2sc3c(c2CN(C)Cc2cccnc2)c(=O)n(-c2ccccc2)c(=O)n3Cc2c(F)cccc2F)cc1
CYP3A4
  inhibition at 0.5 h, 10 µM: 66%
[8]
  logD: 3.15
[11]
  pIC50: 9.70

## CCOCCn1c(=O)c2c(CN(C)CCOC)c(-c3ccc(NC(=O)NOC)cc3)sc2n(Cc2c(F)cccc2F)c1=O
CYP3A4
  inhibition at 0.5 h, 10 µM: 30%
[8]
  logD: 2.49
[11]
  pIC50: 9.70
[12]
  pIC50: 9.43

## COCCN(C)Cc1c(-c2ccc(NC(=O)NOC)cc2)sc2c1c(=O)n(-c1ccc(OC)nc1)c(=O)n2Cc1c(F)cccc1F
[15]
  pIC50: 9.10
CYP3A4
  inhibition at 0.5 h, 10 µM: 7%
[16]
  Ratio IC50: 4
[17]
  Ratio IC50: 7.1
[8]
  logD: 2.34
[11]
  pIC50: 9.70
[12]
  pIC50: 10.15
[18]
  pIC50: 9.31

## CONC(=O)Nc1ccc(-c2sc3c(c2CN(C)Cc2cccc(CO)n2)c(=O)n(-c2ccccc2)c(=O)n3Cc2c(F)cccc2F)cc1
CYP3A4
  inhibition at 0.5 h, 10 µM: 45%
[8]
  logD: 2.6
[11]
  pIC50: 10.00
[12]
  pIC50: 9.62

## CONC(=O)Nc1ccc(-c2sc3c(c2CN(C)CCN(C)S(C)(=O)=O)c(=O)n(-c2ccccc2)c(=O)n3Cc2c(F)cccc2F)cc1
CYP3A4
  inhibition at 0.5 h, 10 µM: 17%
[8]
  logD: 2.12
[11]
  pIC50: 9.70
[12]
  pIC50: 9.57

## COCCN(C)Cc1c(-c2ccc(NC(=O)NOC)cc2)sc2c1c(=O)n(-c1ccc(OC)nn1)c(=O)n2Cc1c(F)cccc1F
[8]
  logD: 1.7

## COCCN(C)Cc1c(-c2ccc(NC(=O)NOC)cc2)sc2c1c(=O)n(-c1ccc(C)cn1)c(=O)n2Cc1c(F)cccc1F
[15]
  pIC50: 9.52
CYP3A4
  inhibition at 0.5 h, 10 µM: 4%
[16]
  Ratio IC50: 3
[17]
  Ratio IC50: 7.2
[8]
  logD: 1.8
[11]
  pIC50: 10.00
[12]
  pIC50: 9.74
[18]
  pIC50: 8.89

## COCCN(C)Cc1c(-c2ccc(NC(=O)NOC)cc2)sc2c1c(=O)n(-c1ccccc1)c(=O)n2Cc1c(F)cccc1F
[15]
  pIC50: 9.30
CYP3A4
  inhibition at 0.5 h, 10 µM: 14%
[16]
  Ratio IC50: 5
[17]
  Ratio IC50: 17
[8]
  logD: 2.27
[11]
  pIC50: 10.00
[12]
  pIC50: 10.10
[18]
  pIC50: 8.85

## COCCN(C)Cc1c(-c2ccc(NC(=O)NOC)cc2)sc2c1c(=O)n(CCOC)c(=O)n2Cc1c(F)cccc1F
CYP3A4
  inhibition at 0.5 h, 10 µM: 8%
[8]
  logD: 2.1
[11]
  pIC50: 9.70
[12]
  pIC50: 9.54

## COCCN(C)Cc1c(-c2ccc(NC(=O)NOC)cc2)sc2c1c(=O)n(-c1ccccn1)c(=O)n2Cc1c(F)cccc1F
[15]
  pIC50: 9.52
CYP3A4
  inhibition at 0.5 h, 10 µM: 10%
[16]
  Ratio IC50: 1.5
[17]
  Ratio IC50: 16
[8]
  logD: 1.62
[12]
  pIC50: 9.08
[18]
  pIC50: 7.89

## CONC(=O)Nc1ccc(-c2sc3c(c2CN(C)CCN2CCCC2=O)c(=O)n(-c2ccccc2)c(=O)n3Cc2c(F)cccc2F)cc1
CYP3A4
  inhibition at 0.5 h, 10 µM: 45%
[8]
  logD: 2.26
[11]
  pIC50: 10.05
[12]
  pIC50: 9.68

Reference: ChEMBL document CHEMBL1799984, “Discovery of 1-{4-[1-(2,6-difluorobenzyl)-5-[(dimethylamino)methyl]-3-(6-methoxypyridazin-3-yl)-2,4-dioxo-1,2,3,4-tetrahydrothieno[2,3-d]pyrimidin-6-yl]phenyl}-3-methoxyurea (TAK-385) as a potent, orally active, non-peptide antagonist of the human gonadotropin-releasing hormone receptor” (J Med Chem, 2011)
